Measurements: ChEMBL document CHEMBL1121584, “Soft drugs. 3. A new class of anticholinergic agents” (J Med Chem, 1980)

Legend:
Felis catus [1] = species on record: Felis catus; assay: acetylcholine antagonist effect of compound on cat blood pressure at concentration 5.7*10e-7 in 27 min; format: functional
Procedure, shortened: (§1)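 Adult cats under ip α-chloralose (80 mg/kg) plus pentobarbitone (6 mg/kg), bilaterally vagotomized and artificially respired. Carotid blood pressure was recorded. An iv acetylcholine dose giving 70–80% of maximal vasodepressor response was used. After iv test drug, acetylcholine responses were checked at 1 min and then every 2–3 min and expressed as % of control. Doses were given in mol/kg, escalating after recovery.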

[2] = Half life period was measured at 7.4 pH from d[acid]/dt.; format: ADME; details: pH 7.4
Procedure, shortened: (§2)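 Chemical hydrolysis in 0.5 M potassium phosphate, pH 7.4, 37 °C. Rate was followed by appearance of the acid product or loss of the quaternary salt. Where salt contained amine hydrochloride, initial concentration was taken from final acid after complete hydrolysis. Half-life was estimated from both where resolved.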

Felis catus [3] = species on record: Felis catus; assay: acetylcholine antagonist effect of compound on cat blood pressure at concentration 5.7*10e-8 in 3 min; format: functional; procedure, shortened: as §1
Felis catus [4] = species on record: Felis catus; assay: acetylcholine antagonist effect of compound on cat blood pressure at concentration 5.7*10e-7 in 3 min; format: functional; procedure, shortened: as §1
Felis catus [5] = species on record: Felis catus; assay: acetylcholine antagonist effect of compound on cat blood pressure at concentration 5.7*10e-7 in 1 min; format: functional; procedure, shortened: as §1
Felis catus [6] = assay: acetylcholine antagonist effect of compound on cat blood pressure at concentration 5.7*10e-8 mol/kg in 1 min; format: functional; procedure, shortened: as §1
Felis catus [7] = species on record: Felis catus; assay: acetylcholine antagonist effect of compound on cat blood pressure at concentration 5.7*10e-7 in 12 min; format: functional; procedure, shortened: as §1
[8] = The hydrolytic kinetics expressed as Kobs was measured at 7.4 pH at 37 degree C; format: ADME; details: pH 7.4; procedure, shortened: as §2
Cavia porcellus [9] = species on record: Cavia porcellus; assay: Anticholinergic activity was measured by the guinea pig ileum test; format: functional; details: read-out: pA2 (converted)
Procedure, shortened: (§3)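 Guinea pig whole ileum strips in McEwan's solution, gassed with O2/CO2 95:5, 37 °C organ bath, 1 g tension. Cumulative acetylcholine concentration-response curves were run to constancy, then repeated after 15–20 min equilibration with increasing antagonist concentrations. Mean curves gave dose ratios, from which competitive antagonism and pA2 were derived.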

Felis catus [10] = species on record: Felis catus; assay: acetylcholine antagonist effect of compound on cat blood pressure at concentration 5.7*10e-7 in 15 min; format: functional; procedure, shortened: as §1
Felis catus [11] = species on record: Felis catus; assay: acetylcholine antagonist effect of compound on cat blood pressure at concentration 5.7*10e-7 in 6 min; format: functional; procedure, shortened: as §1
Felis catus [12] = species on record: Felis catus; assay: acetylcholine antagonist effect of compound on cat blood pressure at concentration 5.7*10e-8 in 5 min; format: functional
Procedure, shortened: (§4)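 Adult cats anesthetized ip with α-chloralose (80 mg/kg) plus sodium pentobarbitone (6 mg/kg), bilaterally vagotomized, artificially respired. Carotid arterial pressure recorded. Drugs given iv via brachial vein. Acetylcholine dose giving 70-80% of maximal vasodepressor response used throughout. Test drug injected, acetylcholine response checked 1 min later, then every ~2-3 min. Value is % of control vasodepressor response to acetylcholine.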

Felis catus [13] = species on record: Felis catus; assay: acetylcholine antagonist effect of compound on cat blood pressure at concentration 5.7*10e-8 in 9 min; format: functional; procedure, shortened: as §4
Felis catus [14] = species on record: Felis catus; assay: acetylcholine antagonist effect of compound on cat blood pressure at concentration 5.7*10e-7 in 18 min; format: functional; procedure, shortened: as §1
Felis catus [15] = species on record: Felis catus; assay: acetylcholine antagonist effect of compound on cat blood pressure at concentration 5.7*10e-7 in 37 min; format: functional; procedure, shortened: as §1
Felis catus [16] = species on record: Felis catus; assay: acetylcholine antagonist effect of compound on cat blood pressure at concentration 5.7*10e-7 in 31 min; format: functional; procedure, shortened: as §1
Felis catus [17] = species on record: Felis catus; assay: acetylcholine antagonist effect of compound on cat blood pressure at concentration 5.7*10e-8 in 7 min; format: functional; procedure, shortened: as §4
Felis catus [18] = species on record: Felis catus; assay: acetylcholine antagonist effect of compound on cat blood pressure at concentration 5.7*10e-7 in 22 min; format: functional; procedure, shortened: as §1
Felis catus [19] = species on record: Felis catus; assay: acetylcholine antagonist effect of compound on cat blood pressure at concentration 5.7*10e-7 in 24 min; format: functional; procedure, shortened: as §1
Felis catus [20] = species on record: Felis catus; assay: acetylcholine antagonist effect of compound on cat blood pressure at concentration 5.4*10e-8 in 2 min
Cavia porcellus [21] = species on record: Cavia porcellus; assay: Antihistamine activity was measured by the guinea pig ileum test.; format: functional; details: Cavia porcellus, Ileum; read-out: pA2 (converted)
Procedure, shortened: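 Guinea pig ileum strips, McEwan's solution, Carbogen, 37 °C, 1 g tension. Cumulative histamine concentration-response curves were recorded before and after 15–20 min equilibration with rising antagonist concentrations. pA2 came from dose ratios of mean curves.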

Felis catus [22] = species on record: Felis catus; assay: acetylcholine antagonist effect of compound on cat blood pressure at concentration 5.7*10e-8 in 4 min; format: functional; procedure, shortened: as §4
Felis catus [23] = species on record: Felis catus; assay: acetylcholine antagonist effect of compound on cat blood pressure at concentration 5.7*10e-8 in 8 min; format: functional; procedure, shortened: as §4
Felis catus [24] = species on record: Felis catus; assay: acetylcholine antagonist effect of compound on cat blood pressure at concentration 5.7*10e-8 in 6 min; format: functional; procedure, shortened: as §4
Felis catus [25] = species on record: Felis catus; assay: acetylcholine antagonist effect of compound on cat blood pressure at concentration 5.7*10e-7 in 9 min; format: functional; procedure, shortened: as §1
Felis catus [26] = species on record: Felis catus; assay: acetylcholine antagonist effect of compound on cat blood pressure at concentration 5.7*10e-7 in 21 min; format: functional; procedure, shortened: as §1
Cavia porcellus [27] = species on record: Cavia porcellus; assay: Anticholinergic activity was measured by the guinea pig ileum test.; format: functional; details: Cavia porcellus, Ileum; read-out: pA2 (converted); procedure, shortened: as §3
Felis catus [28] = species on record: Felis catus; assay: acetylcholine antagonist effect of compound on cat blood pressure at concentration 5.7*10e-8 in 10 min; format: functional; procedure, shortened: as §1
Felis catus [29] = species on record: Felis catus; assay: acetylcholine antagonist effect of compound on cat blood pressure at concentration 5.7*10e-7 in 17 min; format: functional; procedure, shortened: as §1
Felis catus [30] = species on record: Felis catus; assay: acetylcholine antagonist effect of compound on cat blood pressure at concentration 5.7*10e-7 in 13 min; format: functional; procedure, shortened: as §1
Felis catus [31] = species on record: Felis catus; assay: acetylcholine antagonist effect of compound on cat blood pressure at concentration 5.7*10e-7 in 10 min; format: functional; procedure, shortened: as §1
Felis catus [32] = species on record: Felis catus; assay: acetylcholine antagonist effect of compound on cat blood pressure at concentration 5.7*10e-7 in 29 min; format: functional; procedure, shortened: as §1
Felis catus [33] = species on record: Felis catus; assay: acetylcholine antagonist effect of compound on cat blood pressure at concentration 5.7*10e-7 in 4 min; format: functional; procedure, shortened: as §1
Felis catus [34] = species on record: Felis catus; assay: acetylcholine antagonist effect of compound on cat blood pressure at concentration 5.7*10e-7 in 25 min; format: functional; procedure, shortened: as §1

Row | Compound | Response (Felis catus [3]) [%] | Response (Felis catus [4]) [%] | Response (Felis catus [5]) [%] | Response (Felis catus [6]) [%] | Response (Felis catus [7]) [%] | Response (Felis catus [10]) [%] | Response (Felis catus [11]) [%] | Response (Felis catus [12]) [%] | Response (Felis catus [13]) [%] | Response (Felis catus [14]) [%] | Response (Felis catus [22]) [%] | Response (Felis catus [26]) [%] | also measured
1 | CC[N+](CC)(CC)COC(=O)C(c1ccccc1)C1CCCC1.[Cl-] (centres undefined) | 18 | 0 | 0 | 0 | 18 | 36 | 0 | 55 | 100 | 55 | – | – | Response (Felis catus [1]): 73%; half-life [2]: 32 h; K obs [8]: 0.000361 min⁻¹; Kb (Cavia porcellus [9]): 7.94 nM; Response (Felis catus [15]): 100%; Response (Felis catus [16]): 95%; Response (Felis catus [17]): 82%; Response (Felis catus [18]): 65%
2 | CC[N+](CC)(CC)COC(=O)C(c1ccccc1)C1CCCCC1.[Cl-] (centres undefined) | – | 0 | 0 | 0 | 43 | 60 | 0 | – | – | 78 | 50 | 93 | Response (Felis catus [19]): 100%; Response (Felis catus [20]): 0%; Kb (Cavia porcellus [21]): 2000 nM; Response (Felis catus [23]): 83%; Response (Felis catus [24]): 67%; Response (Felis catus [25]): 0%; Kb (Cavia porcellus [27]): 2.51 nM; Response (Felis catus [28]): 100%
3 | C[N+]1(COC(=O)C(c2ccccc2)C2CCCC2)CCOCC1.[Cl-] (centres undefined) | 45 | – | 0 | 0 | – | – | 0 | 90 | 100 | – | 82 | 73 | Response (Felis catus [29]): 59%; Response (Felis catus [30]): 50%; Response (Felis catus [31]): 23%; Response (Felis catus [32]): 100%; Response (Felis catus [33]): 0%; Response (Felis catus [34]): 82%
